Experimental data from different studies.
Lines come from different studies, so protocols differ.
Target: Calcium/calmodulin-dependent protein kinase type II subunit beta (CAMK2B, Homo sapiens, UniProt Q13554)

CCCCN(CCCC)C(=O)CN1C[C@@H](c2cc(OC)c3c(c2)OCO3)[C@H](C(=O)O)[C@H]1CC(C)(C)CCC  remaining binding (cell-free assay, competition with immobilised ligand; 1 µM): 100%
CC(C)(C)c1nc(-c2cccc(NS(=O)(=O)c3c(F)cccc3F)c2F)c(-c2ccnc(N)n2)s1  remaining activity (enzyme activity, inhibitor, radiometric; 1 µM): 78%
N#CCCc1ccc2c(c1)-c1[nH]c3ccc([N+](=O)[O-])cc3c1CC(=O)N2  remaining signal (cell-free assay; 0.5 µM): 99.3%
COc1cccc2c(NCc3ccccc3)nc(-n3c(N)nc4ccccc43)nc12  inhibition (target engagement in cells, inhibitor, chemoproteomics; 20 mM): -1.1%
Cc1ccc(NC(=O)c2ccc(C)c(C(F)(F)F)c2)cc1C#Cc1nn(C2CCC(O)CC2)c2ncnc(N)c12 (stereo not drawn)  remaining signal (cell-free assay; 10 µM): 85%
Cc1ccc(C(=O)Nc2ccc(CN3CCN(C)CC3)c(C(F)(F)F)c2)cc1C#Cc1cnc2cccnn12  remaining activity (enzyme activity, inhibitor; 23.5 nM): 97%
Cc1cnc(NC2CCOCC2)nc1-n1cnc(C(=O)NC(CN)c2cc(F)cc(Cl)c2)c1 (stereo not drawn)  remaining activity (enzyme activity, inhibitor, radiometric; 1 µM): 87%
O=c1cc(-c2cccc3c2Sc2ccccc2S3)oc(N2CCOCC2)c1  remaining activity (enzyme activity, inhibitor; 0.5 µM): 106%
Nc1ncnc2occ(-c3ccc(NC(=O)Nc4cc(C(F)(F)F)ccc4F)cc3)c12  remaining activity (enzyme activity, inhibitor; 20 µM): 95%
Cc1cc(-n2nc(Cc3cc(F)cc(C(F)(F)F)c3)nc2C)ccc1C(N)=O  remaining binding (cell-free assay, competition with immobilised ligand; 1 µM): 100%
Clc1ccc(Nc2nnc(Cc3ccncc3)c3ccccc23)cc1  remaining signal (cell-free assay; 0.5 µM): 109%
O=C(O)[C@H]1[C@H](Cn2nnc3ccccc3c2=O)CC[C@@H]1C(=O)c1ccc(OCCC2CCOCC2)cc1  remaining binding (cell-free assay, competition with immobilised ligand; 1 µM): 100%
COc1cc2ncnc(Nc3ccc(Oc4ccccc4)cc3C)c2cc1OC  inhibition (enzyme activity, inhibitor; 1 µM): 8%
Cc1noc([C@H]2C[C@@H](c3ccc(C(F)(F)F)cc3)CN(C(=O)N3CCS(=O)(=O)C3)C2)n1  remaining binding (cell-free assay, competition with immobilised ligand; 1 µM): 100%
CN1CC(Oc2cnc(C#N)cc2-c2ccn3nc(NC(=O)C4CC4)cc3c2)C1  inhibition (enzyme activity, inhibitor; 1 µM): -1%
CCCCNc1ncc2c(-c3ccc(F)cc3)nn(C[C@H]3CC[C@H](N)CC3)c2n1  inhibition (target engagement in cells, inhibitor, chemoproteomics; 20 mM): 29%
CCN(CC)CCNC(=O)c1c(C)[nH]c(/C=C2\C(=O)Nc3ccc(F)cc32)c1C  inhibition (enzyme activity, inhibitor; 10 µM): 91%
COc1cc(Cl)c(C(=O)N[C@@H](CN[C@H]2CC[C@@H](N)CC2)Cc2ccc(C#N)cc2)cc1-c1ccc(CN[C@H](C)c2ccc(C)cc2)o1  remaining activity (enzyme activity, inhibitor; 1 µM): 94%
Cc1ccc(C(=O)NCc2ccsc2)cc1C#Cc1cn(C(C)C)c2ncnc(N)c12  activity vs control (enzyme activity, inhibitor; 1 µM): 95%
Cc1nc(Cc2cccc(C(F)(F)F)c2)sc1-c1ccc(C(N)=O)nc1  remaining binding (cell-free assay, competition with immobilised ligand; 1 µM): 100%
O=C(Nc1cnn(-c2csc(C(=O)NC3COC3)c2)c1)Nc1c(F)cccc1Cl  remaining activity (enzyme activity, inhibitor; 5 µM): 99.1%
O=C1NC(=O)c2cc(Nc3ccc(F)cc3)c(Nc3ccc(F)cc3)cc21  remaining signal (cell-free assay; 0.5 µM): 98.7%
Cc1ccc(Nc2nccc(N(C)c3ccc4c(C)n(C)nc4c3)n2)cc1S(N)(=O)=O  inhibition (enzyme activity, inhibitor; 0.3 µM): 15%
O=C1Nc2ccc(Cl)cc2C1=Cc1cc(Cl)c(O)c(Cl)c1  remaining signal (cell-free assay; 0.5 µM): 92%
O=C1NC(c2ccccn2)Sc2ccccc21 (stereo not drawn)  remaining binding (cell-free assay, competition with immobilised ligand; 1 µM): 100%
CNC(=O)c1cc(Oc2ccc(NC(=O)Nc3ccc(Cl)c(C(F)(F)F)c3)cc2)ccn1  inhibition (enzyme activity, inhibitor; 10 µM): 50%
O=C(Nc1ccc(Oc2ccc(F)cc2)cc1)N1CCc2ncccc2[C@H]1c1ccc(F)cc1  remaining binding (cell-free assay, competition with immobilised ligand; 1 µM): 100%
COc1ccc(COc2ccc(Cc3cnc(N)nc3N)cc2OC)cc1  remaining signal (cell-free assay; 0.5 µM): 100%
O=C(NC[C@@H]1[C@H]2CN(C(=O)OCc3cc(C(F)(F)F)cc(C(F)(F)F)c3)C[C@@H]12)c1ccc2[nH]nnc2c1  remaining binding (cell-free assay, competition with immobilised ligand; 1 µM): 100%
CCN(CC)c1ccc(C2=NNC(=O)CC2C)cc1[N+](=O)[O-] (stereo not drawn)  remaining activity (enzyme activity, inhibitor; 10 µM): 96%
